# Experiment: Absorption and fluorescence measurements
# Type: physicochemical
# Conditions: for Absorption maximum λmaxAb / Fluorescence quantum yield ΦF: CM : ACN (4 : 1, v/v); for Absorption maximum λmaxAb: RPMI 1640 cell medium pH 7.5, 25 °C, c = 0.6 μM; for Fluorescence quantum yield ΦF: cell medium pH 7.5, 25 °C, average of three measurements; for Extinction coefficient ε: PB : ACN (4 : 1, v/v), 10 mM phosphate buffer pH 7.5, 25 °C
# Outline: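 UV-Vis absorption and corrected fluorescence spectra at 25 °C in 1 cm quartz cells, ~0.5–0.6 μM dye in 10 mM phosphate buffer pH 7.5 or RPMI 1640 medium pH 7.5 (serum containing acetylcholinesterase). Excitation 532 and 710 nm. ΦF relative to ICG in methanol (0.044) and Cy3 in PBS (0.04), absorbance 0.04–0.06 at excitation. Three independent measurements averaged, reproducibility within 5%.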
SMILES,Absorption maximum λmaxAb [nm],Fluorescence quantum yield ΦF [%],Extinction coefficient ε
"C[N+]1=C(C=CC2=C(OC(=O)CCCc3ccc(N(CCCl)CCCl)cc3)C(=CC=C3N(CCCCCC(=O)O)c4ccccc4C3(C)C)CCC2)C(C)(C)c2ccccc21 [IRD-CLB, 2-(2-(2-((4-(4-(bis(2-chloroethyl)amino)phenyl)butanoyl)oxy)-3-(2-(1-(5-carboxypentyl)-3,3-dimethylindolin-2-ylidene)ethylidene)cyclohex-1-en-1-yl)vinyl)-1,3,3-trimethyl-3H-indol-1-ium]",785,6.3 ± 0.5,160 000 M^−1 × cm^−1
"CN1C(=CC=C2CCCC(=CC=C3N(CCCCCC(=O)O)c4ccccc4C3(C)C)C2=O)C(C)(C)c2ccccc21 [RD, 6-(3,3-Dimethyl-2-(2-(2-oxo-3-(2-(1,3,3-trimethylindolin-2-ylidene)ethylidene)cyclohexylidene)ethylidene)indolin-1-yl)hexanoic acid]",526,2.6 ± 0.1,57 000 M^−1 × cm^−1

# — PMC9073098 (RSC Advances, 2019)
